In brackets after ≈: the same amount, converted by molar mass. Activity calls are given as the source filed them. No cut-off for these calls is given here.
Assays:
[1] = Metabolic stability in liver microsomes (unknown origin); format: ADME
Candida albicans [2] = test: Ratio of IC50 for inhibition of cell wall biosynthesis in Candida albicans WTBF-50 by [3H]-glucosamine incorporation assay to IC50 for inhibition of DNA and RNA biosynthesis in Candida albicans WTBF-50 by [3H]-adenine incorporation assay; format: functional
How it was run: (§1)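 The ratio was formed from IC50 values of the 3H-precursor incorporation assay: C. albicans at OD600 of about 1 in RPMI, serial compound dilutions, 10 μCi/ml final label, 90 min at 37 °C. TCA precipitate was scintillation-counted, triplicates were run, and IC50 came from a four-parameter fit.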

Candida parapsilosis = test: Antifungal activity against Candida parapsilosis ATCC 90018 WTBF-88 by microbroth dilution method; format: functional; settings: Lodderomyces parapsilosis
How it was run: (§2)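 CLSI microbroth dilution in RPMI 1640 with L-glutamine. MIC values are geometric means of three independent assays.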

Candida albicans [3] = test: Fungicidal activity against Candida albicans WTBF-50 assessed as inhibition of DNA and RNA biosynthesis after 90 mins by [3H]-adenine incorporation assay; format: functional, organism-based
How it was run: (§3)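 C. albicans was grown in RPMI at 37 °C to OD600 of about 1, then mixed with 2-fold serial dilutions of compound and one 3H precursor at 10 μCi/ml final. Incubation ran 90 min at 37 °C, about one doubling. TCA precipitate was filter-collected and scintillation-counted. Each concentration was tested in triplicate. Incorporation relative to untreated control was fitted with a four-parameter curve to give the IC50.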

Candida albicans [4] = test: Fungicidal activity against Candida albicans WTBF-50 assessed as inhibition of cell wall biosynthesis after 90 mins by [3H]-glucosamine incorporation assay; format: functional, organism-based; how it was run: as §3
Candida albicans [5] = test: Antifungal activity against Candida albicans WTBF-50 by microbroth dilution method; format: functional; how it was run: as §2
Candida albicans [6] = test: Fungicidal activity against Candida albicans WTBF-50 assessed as log10 reduction in CFU/ml at 1 x MIC measured within 4 hrs; format: functional
How it was run: (§4)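 C. albicans was grown in RPMI at 37 °C to OD600 of about 1. […] Samples taken at intervals were serially diluted and plated on Sabouraud agar, and cfu/ml was counted.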

Candida albicans [7] = test: Fungicidal activity against Candida albicans WTBF-50 assessed as decrease in number of viable cells measured within 4 to 24 hrs; format: functional, organism-based; how it was run: as §4
HeLa = test: Cytotoxicity against human HeLa cells assessed as cell viability after 72 hrs by MTS assay; format: cell-based
Candida albicans [8] = test: Fungicidal activity against Candida albicans WTBF-50 assessed as log10 reduction in CFU/ml at 4 x MIC measured within 4 hrs; format: functional; how it was run: as §4
Cryptococcus neoformans = test: Antifungal activity against Cryptococcus neoformans Cn18 (Serotype C) WTBF-106 by microbroth dilution method; format: functional
How it was run: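 Microbroth dilution per the CLSI protocol, run in Sabouraud Dextrose Broth in place of RPMI. MIC values are geometric means of three independent assays.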

Candida albicans [9] = test: Fungicidal activity against Candida albicans WTBF-50 assessed as inhibition of RNA biosynthesis after 90 mins by [3H]-uridine incorporation assay; format: functional, organism-based; how it was run: as §3
Candida albicans [10] = test: Fungicidal activity against Candida albicans WTBF-50 assessed as inhibition of protein biosynthesis after 90 mins by [3H]-leucine incorporation assay; format: functional, organism-based; how it was run: as §3
Candida albicans [11] = test: Fungicidal activity against Candida albicans WTBF-50 assessed as inhibition of lipid biosynthesis after 90 mins by [3H]-acetate incorporation assay; format: functional, organism-based; how it was run: as §3
Pichia kudriavzevii = test: Antifungal activity against Candida krusei WTBF-51 by microbroth dilution method; format: functional
Candida albicans [12] = test: Ratio of IC50 for inhibition of RNA biosynthesis in Candida albicans WTBF-50 by [3H]-uridine incorporation assay to IC50 for inhibition of DNA and RNA biosynthesis in Candida albicans WTBF-50 by [3H]-adenine incorporation assay; format: functional; how it was run: as §1
Nakaseomyces glabratus = test: Antifungal activity against Candida glabrata ATCC 90030 WTBF-86 by microbroth dilution method; format: functional; how it was run: as §2
Candida albicans [13] = test: Fungicidal activity against Candida albicans WTBF-50 assessed as log10 reduction in CFU/ml at 1 x MIC measured within 24 hrs; format: functional; how it was run: as §4
Candida albicans [14] = test: Fungicidal activity against Candida albicans WTBF-50 assessed as log10 reduction in CFU/ml at 2 x MIC measured within 24 hrs; format: functional; how it was run: as §4
Candida albicans [15] = test: Fungicidal activity against Candida albicans WTBF-50 assessed as decrease in number of viable cells at 4 x MIC measured within 4 to 24 hrs; format: functional, organism-based; how it was run: as §4
Candida albicans [16] = test: Binding affinity to DNA in Candida albicans WTBF-50 at 4 x MIC after 30 mins by Syto9 dye-based fluorescence microscope with GFP filter analysis
How it was run: (§5)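 An exponential C. albicans culture was treated for 30 min with bisamidine at 4× MIC or with 33 μM Syto9. Fluorescence microscopy used the DAPI channel for the bisamidine and the GFP channel for Syto9, at 400× magnification.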

Candida albicans [17] = test: Binding affinity to DNA in Candida albicans WTBF-50 at 4 x MIC after 30 mins by Syto9 dye-based fluorescence microscope with DAPI filter analysis; how it was run: as §5

Stability [1] | MIC (Candida parapsilosis) [µg/mL] | MIC (Candida albicans [5]) [µg/mL] | MIC (Cryptococcus neoformans) [µg/mL] | MIC (Pichia kudriavzevii) [µg/mL] | MIC (Nakaseomyces glabratus) [µg/mL] | SMILES | CC50 (HeLa) [µg/mL] | also measured
Stable | 0.13 | 0.25 | 0.13 | 0.5 | 0.06 | CC(=O)O.c1cc2cc(-c3ccc(-c4ccc5cc(C6=NCCCN6)oc5c4)cc3)[nH]c2cc1C1=NCCCN1 | 1.5 | Activity (Candida albicans [7]): Dose-dependent effect; Activity (Candida albicans [8]): >3 log10CFU/ml
Stable | 0.16 | 0.25 | 0.98 | 0.25 | 0.06 | CC(=O)O.c1cc2cc(-c3ccc(-c4c[nH]c5cc(C6=NCCCN6)ccc45)cc3)[nH]c2cc1C1=NCCCN1 | 2.4 | Ratio IC50 (Candida albicans [2]): 43.5; IC50 (Candida albicans [3]): 0.02 µg/mL; IC50 (Candida albicans [4]): 0.87 µg/mL; Activity (Candida albicans [13]): 1 log10CFU/ml; Activity (Candida albicans [7]): Dose-dependent effect; Activity (Candida albicans [8]): >3 log10CFU/ml; IC50 (Candida albicans [9]): 0.56 µg/mL; IC50 (Candida albicans [10]): 0.86 µg/mL; IC50 (Candida albicans [11]): ≥ 2 µg/mL; Activity (Candida albicans [14]): 4 log10CFU/ml; Ratio IC50 (Candida albicans [12]): 30
– | 12.5 (≈ 36.7 µM) | 25 (≈ 73.4 µM) | ≥ 100 | 19.8 (≈ 58.2 µM) | 3.13 (≈ 9.19 µM) | N=C(N)c1ccc(OCCCCCOc2ccc(C(=N)N)cc2)cc1 [PENTAMIDINE] | – | IC50 (Candida albicans [3]): 0.19 µg/mL (≈ 0.558 µM); IC50 (Candida albicans [4]): > 25 µg/mL; IC50 (Candida albicans [9]): 12.2 µg/mL (≈ 35.8 µM); IC50 (Candida albicans [10]): > 25 µg/mL; IC50 (Candida albicans [11]): > 25 µg/mL
– | 0.31 (≈ 0.335 µM) | – | 32 (≈ 34.6 µM) | – | 0.25 (≈ 0.271 µM) | C[C@@H]1[C@H](O)[C@@H](C)/C=C/C=C/C=C/C=C/C=C/C=C/C=C/[C@H](O[C@@H]2O[C@H](C)[C@@H](O)[C@H](N)[C@@H]2O)C[C@@H]2O[C@](O)(C[C@@H](O)C[C@@H](O)[C@H](O)CC[C@@H](O)C[C@@H](O)CC(=O)O[C@H]1C)C[C@H](O)[C@H]2C(=O)O [AMPHOTERICIN B] | – | IC50 (Candida albicans [3]): 0.038 µg/mL (≈ 0.0411 µM); IC50 (Candida albicans [4]): 0.043 µg/mL (≈ 0.0465 µM); IC50 (Candida albicans [9]): 0.014 µg/mL (≈ 0.0152 µM); IC50 (Candida albicans [10]): 0.052 µg/mL (≈ 0.0563 µM); IC50 (Candida albicans [11]): 0.036 µg/mL (≈ 0.039 µM); Activity (Candida albicans [15]): Active
Stable | 1 (≈ 2 µM) | 1.59 (≈ 3.18 µM) | 1.97 (≈ 3.93 µM) | 4 (≈ 7.99 µM) | 1.26 (≈ 2.52 µM) | CN1CCCN=C1c1ccc2cc(-c3ccc(-c4cc5ccc(C6=NCCCN6C)cc5[nH]4)cc3)[nH]c2c1 | 4.7 (≈ 9.39 µM) | –
Stable | 0.25 | 0.5 | 0.25 | 1 | 0.16 | CC(=O)O.c1cc2cc(-c3ccc(-c4cc5ccc(C6=NCCCN6)cc5o4)cc3)[nH]c2cc1C1=NCCCN1 | 4.7 | –
Stable | 1 | 1 | 6.25 | 1.26 | 0.16 | CC(=O)O.c1cc2cc(-c3ccc4nc(C5=NCCCN5)cn4c3)[nH]c2cc1C1=NCCCN1 | 91.9 | –
Stable | 0.13 | 0.31 | 1.24 | 0.25 | ≤ 0.03 | CC(=O)O.c1cc2cc(-c3cnc(-c4cc5ccc(C6=NCCCN6)cc5[nH]4)nc3)[nH]c2cc1C1=NCCCN1 | 25.5 | –
Stable | 0.31 | 0.79 | 0.5 | 1 | 0.13 | CC(=O)O.c1cc2cc(-c3ccc(-c4ccn5cc(C6=NCCCN6)nc5c4)cc3)[nH]c2cc1C1=NCCCN1 | 13.4 | –
Stable | ≥ 32 | ≥ 32 | 1.59 (≈ 3.51 µM) | ≥ 32 | 1 (≈ 2.21 µM) | c1cc2cc(CCCCc3cc4ccc(C5=NCCCN5)cc4[nH]3)[nH]c2cc1C1=NCCCN1 | 14.7 (≈ 32.5 µM) | –
Stable | 0.2 | 0.5 | 3.13 | 0.5 | 0.06 | CC(=O)O.c1cc2cc(-c3cnc(-c4cc5ccc(C6=NCCCN6)cc5[nH]4)cn3)[nH]c2cc1C1=NCCCN1 | 42.7 | –

SMILES | Stability [1] | MIC (Candida parapsilosis) [µg/mL] | MIC (Candida albicans [5]) [µg/mL] | MIC (Cryptococcus neoformans) [µg/mL] | MIC (Pichia kudriavzevii) [µg/mL] | MIC (Nakaseomyces glabratus) [µg/mL] | CC50 (HeLa) [µg/mL] | also measured
O=C(O)C(F)(F)F.c1cc2cc(-c3ccc(-c4cc5ccc(C6=NCCCN6)cc5[nH]4)cc3)[nH]c2cc1C1=NCCCN1 | Stable | 0.1 | 0.25 | 0.08 | 0.13 | 0.06 | 4 | Ratio IC50 (Candida albicans [2]): 59; IC50 (Candida albicans [3]): 0.01 µg/mL; IC50 (Candida albicans [4]): 0.59 µg/mL; Activity (Candida albicans [6]): 3 log10CFU/ml; Activity (Candida albicans [7]): Dose-dependent effect; Activity (Candida albicans [8]): >3 log10CFU/ml; IC50 (Candida albicans [9]): 0.32 µg/mL; IC50 (Candida albicans [10]): 0.59 µg/mL; IC50 (Candida albicans [11]): ≥ 2 µg/mL; Ratio IC50 (Candida albicans [12]): 30
O=C(O)C(F)(F)F.c1cc2cc(-c3ccc(-c4cc5ccc(C6=NCCN6)cc5[nH]4)cc3)[nH]c2cc1C1=NCCN1 | Stable | 0.63 | 10.1 | 2 | 4 | 0.25 | 32.5 | Activity (Candida albicans [16]): Active; Activity (Candida albicans [17]): Active
CC1CNC(c2ccc3cc(-c4ccc(-c5cc6ccc(C7=NC(C)CN7)cc6[nH]5)cc4)[nH]c3c2)=N1.O=C(O)C(F)(F)F (stereo not given) | Stable | 0.4 | 0.79 | 0.25 | 0.79 | 0.25 | 66.5 | –
CC(C)NC(=N)c1ccc2cc(-c3ccc(-c4cc5ccc(C(=N)NC(C)C)cc5[nH]4)cc3)[nH]c2c1.O=C(O)C(F)(F)F | Stable | 0.25 | 0.5 | 1.56 | 0.4 | 0.2 | 3.5 | –

— ChEMBL document CHEMBL3600321, “Synthesis and antifungal evaluation of head-to-head and head-to-tail bisamidine compounds” (Bioorg Med Chem, 2015)
